Data set [1] relates to Hepatitis B virus. In words: Antiviral activity against HBV infected in human HepG2(2.2.15) cells assessed as inhibition of viral DNA replication by measuring HBsAg and HBeAg production at TC50 after 9 days by EIA. It counts as functional, organism-based.
A short description of data set [2]: Cytotoxicity against human HepG2(2.2.15) cells after 24 hours following 9 days of treatment by neutral red dye uptake assay. The settings on record: read-out: TC50. It counts as cell-based. The procedure, abridged:
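2.2.15 cells grown to confluence were treated with compound as in the antiviral assay, with untreated controls on each plate. Toxicity was measured by neutral red uptake (absorbance 510 nm, relative to untreated cells) 24 h after 9 days of treatment, giving TC50.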

Data set [3] relates to Hepatitis B virus. In words: Antiviral activity against HBV infected in human HepG2(2.2.15) cells assessed as inhibition of viral DNA replication by measuring HBsAg and HBeAg production after 9 days by EIA. The format is functional, organism-based. The settings on record: HepG2 2.2.15, 216 h. The procedure, abridged: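 Confluent 2.2.15 cells in RPMI 1640 with 2% FBS received test compounds daily (medium changed daily) for 8 consecutive days in a second protocol. Cells in the 24-well protocol were seeded at 1.0 × 10⁵ cells/mL in MEM with 10% FBS for 24 h. They were then exposed to drug for 9 days, with medium changed every 3 days. Supernatant HBsAg/HBeAg was read by EIA at days 6 and 9, and the test was run twice.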

Data set [4] in a line: Selectivity index, ratio of TC50 for human HepG2(2.2.15) cells to IC50 for HBV. The procedure, abridged: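 Calculated as TC50 (neutral red uptake in 2.2.15 cells) divided by IC50 (HBsAg/HBeAg inhibition by EIA in 2.2.15 cells).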

The structures appear in SMILES notation. Calls of active or inactive are those of the source. No cut-off for these calls is given here. Square brackets hold non-standard residues; d marks the D form. Peptide text beside a SMILES is read from it. * marks the point of attachment. Phe(4-NO2) = N[C@@H](Cc1ccc([N+](=O)[O-])cc1)C(=O)O; 4Abz = Nc1ccc(C(=O)O)cc1; Propionyl = CCC(=O)*; Bz = O=C(c1ccccc1)*; ClAc = O=C(CCl)*

As usually defined, the IC50 is the concentration that gives 50% inhibition.

On to `COC(=O)[C@H](Cc1ccccc1)NC(=O)[C@H](Cc1ccc(O)cc1)NC(=O)c1ccncc1`, for which the inhibition result in the data set on Hepatitis B virus [1] is “inactive”. In data set [2], the CC50 at 216 h amounted to 219 µM.
The corresponding values for `COC(=O)[C@H](Cc1ccccc1)NC(=O)[C@H](Cc1ccccc1)NC(=O)c1ccc(NC(=O)CN(C)C)cc1` are “inactive” and 111 µM.
Taken in the same sequence, the figures for `COC(=O)[C@H](Cc1ccccc1)NC(=O)[C@H](Cc1ccccc1)NC(=O)c1ccc(NC(=O)CCl)cc1` ({ClAc-4Abz}-Phe-Phe-OMe) were “inactive” and 223 µM.
Take `CCC(=O)Nc1ccc(C(=O)N[C@@H](Cc2ccccc2)C(=O)N[C@@H](Cc2ccccc2)C(=O)OC)cc1` ({Propionyl-4Abz}-Phe-Phe-OMe): the IC50 with Hepatitis B virus [3] came out at 2.85 µM. Moreover, the CC50 at 216 h in data set [2] is 258 µM. The “Selectivity Index” value in data set [4] came out at 90.45.
Turning to `COC(=O)[C@H](Cc1ccc(O)cc1)NC(=O)[C@H](Cc1ccccc1)NC(=O)c1ccncc1`, the IC50 with Hepatitis B virus [3] was determined as 5.39 µM. Moreover, the CC50 at 216 h in data set [2] worked out at 867 µM. Also, the “Selectivity Index” value in data set [4] is 161.01.
The corresponding values for `CN(C)Cc1ccc(C(=O)N[C@@H](Cc2ccccc2)C(=O)N[C@H](CO)Cc2ccccc2)cc1` are 15.8 µM, 188 µM and 11.84.
Turning to `COc1ccc(C[C@H](NC(=O)[C@H](Cc2ccccc2)NC(=O)c2ccccc2)C(=O)[O-])cc1.[Na+]` (Bz-Phe-Tyr(Me)-OH), the 50% inhibitory concentration (IC50) in the data set on Hepatitis B virus [3] was found to be 20.5 µM. For the same compound, the CC50 at 216 h in data set [2] was 184 µM. Also, in data set [4], the “Selectivity Index” value came to 8.99.
For `COC(=O)[C@H](Cc1ccc([N+](=O)[O-])cc1)NC(=O)[C@H](Cc1ccc(O)cc1)NC(=O)c1ccncc1`, the inhibition result in the data set on Hepatitis B virus [1] was “inactive”. Besides, in data set [2], the CC50 at 216 h was found to be 238 µM.
Taken in the same sequence, the figures for `O=C(N[C@@H](Cc1ccc(O)cc1)C(=O)N[C@H](CO)Cc1ccccc1)c1ccncc1` were “inactive” and 612 µM.
The corresponding values for `CC(=O)OC[C@H](Cc1ccccc1)NC(=O)[C@H](Cc1ccccc1)NC(=O)c1ccc(CN2CCOCC2)cc1` are “inactive” and 609 µM.
As to `O=C(N[C@@H](Cc1ccccc1)C(=O)N[C@H](CO)Cc1ccccc1)c1ccncc1`, the IC50 in the data set with Hepatitis B virus [3] worked out at 28.9 µM. Besides, the CC50 at 216 h in data set [2] turned out to be 214 µM. The “Selectivity Index” value in data set [4] stood at 7.39.
Taken in the same sequence, the figures for `CCCCOc1ccc(C[C@H](NC(=O)[C@H](Cc2ccccc2)NC(=O)c2ccccc2)C(=O)OC)cc1` were 174 µM, 1150 µM and 6.6.
Regarding `COC(=O)[C@H](Cc1ccc(O)cc1)NC(=O)[C@H](Cc1ccccc1)NC(=O)c1ccc(NC(C)=O)cc1` (Ac-[4Abz]-Phe-Tyr-OMe), in the data set with Hepatitis B virus [3], the IC50 was 9.06 µM. Also, the CC50 at 216 h in data set [2] is 771 µM. Further, the “Selectivity Index” value in data set [4] turned out to be 85.09.
Turning to `CC(=O)OC[C@H](Cc1ccccc1)NC(=O)[C@H](Cc1ccccc1)NC(=O)c1ccc(CN(C)C)cc1`, the inhibition entry with Hepatitis B virus [1] is “inactive”. In addition, the CC50 at 216 h in data set [2] worked out at 508 µM.
`O=C(N[C@@H](Cc1ccccc1)C(=O)N[C@H](CO)Cc1ccccc1)c1ccc(CN2CCOCC2)cc1`: the IC50 in the data set with Hepatitis B virus [3] turned out to be 13.9 µM. Also, the CC50 at 216 h in data set [2] was 157 µM. Also, the “Selectivity Index” value in data set [4] is recorded as 11.25.
Taken in the same sequence, the figures for `CCCCOc1ccc(C[C@H](NC(=O)[C@H](Cc2ccccc2)NC(=O)c2ccccc2)C(=O)[O-])cc1.[Na+]` were 64.6 µM, 979 µM and 15.2.
Consider `CCOc1ccc(C[C@H](NC(=O)[C@H](Cc2ccccc2)NC(=O)c2ccccc2)C(=O)OC)cc1` (Bz-Phe-Tyr(Et)-OMe), for which the concentration for half-maximal inhibition (IC50) in the data set on Hepatitis B virus [3] was 14 µM. The CC50 at 216 h in data set [2] came out at 818 µM. In addition, in data set [4], the “Selectivity Index” value turned out to be 58.61.
For the compound `COC(=O)[C@H](Cc1ccccc1)NC(=O)[C@H](Cc1ccccc1)NC(=O)c1ccncc1`, the inhibition result with Hepatitis B virus [1] was “inactive”. Also, the CC50 at 216 h in data set [2] is 1060 µM.
As to `CC(=O)Nc1ccc(C(=O)N[C@@H](Cc2ccccc2)C(=O)N[C@H](CCl)Cc2ccccc2)cc1`, the half-inhibitory concentration (IC50) in the data set on Hepatitis B virus [3] stood at 0.71 µM. In data set [2], the CC50 at 216 h was found to be 30.1 µM. For the same compound, the “Selectivity Index” value in data set [4] was 42.26.
Regarding `CCOc1ccc(C[C@H](NC(=O)[C@H](Cc2ccccc2)NC(=O)c2ccccc2)C(=O)O)cc1` (Bz-Phe-Tyr(Et)-OH), in the data set on Hepatitis B virus [1], the inhibition entry was “inactive”. Further, the CC50 at 216 h in data set [2] came to 1010 µM.
Taken in the same sequence, the figures for `COC(=O)[C@H](Cc1ccccc1)NC(=O)[C@H](Cc1ccccc1)NC(=O)c1ccc(NC(=O)CN2CCCC2)cc1` were “inactive” and 106 µM.
For the compound `O=C(N[C@@H](Cc1ccccc1)C(=O)N[C@H](CO)Cc1ccccc1)c1ccc(CN2CCCC2)cc1`, the IC50 in the data set with Hepatitis B virus [3] stood at 14.1 µM. In addition, the CC50 at 216 h in data set [2] is 128 µM. Further, the “Selectivity Index” value in data set [4] amounted to 9.11.
`COC(=O)[C@H](Cc1ccc([N+](=O)[O-])cc1)NC(=O)[C@H](Cc1ccccc1)NC(=O)c1ccncc1`: the inhibition entry in the data set on Hepatitis B virus [1] is “inactive”. The CC50 at 216 h in data set [2] was found to be 812 µM.
Turning to `CCC(=O)Nc1ccc(C(=O)N[C@@H](Cc2ccccc2)C(=O)N[C@@H](Cc2ccc([N+](=O)[O-])cc2)C(=O)OC)cc1` ({Propionyl-4Abz}-Phe-[Phe(4-NO2)]-OMe), the IC50 in the data set on Hepatitis B virus [3] is 4.37 µM. In addition, the CC50 at 216 h in data set [2] was determined as 147 µM. Moreover, in data set [4], the “Selectivity Index” value worked out at 33.53.
On to `CN(C)CCOc1ccc(C(=O)N[C@@H](Cc2ccccc2)C(=O)N[C@H](CO)Cc2ccccc2)cc1`, for which the IC50 in the data set on Hepatitis B virus [3] came to 27.6 µM. Besides, the CC50 at 216 h in data set [2] was found to be 327 µM. For the same compound, in data set [4], the “Selectivity Index” value came out at 11.86.
The corresponding values for `COC(=O)[C@H](Cc1ccccc1)NC(=O)[C@H](Cc1ccccc1)NC(=O)c1ccc(OCCN(C)C)cc1` are 105 µM, 497 µM and 4.74.
Turning to `CC(=O)Nc1ccc(C(=O)N[C@@H](Cc2ccc(O)cc2)C(=O)N[C@H](CO)Cc2ccccc2)cc1`, the inhibition result in the data set with Hepatitis B virus [1] is “inactive”. Also, the CC50 at 216 h in data set [2] was 749 µM.
